The text below walks through data of article PMC3949619 (Bioorganic & medicinal chemistry, 2013).

pIC50: −log10 of the molar value.

As a reminder, the pIC50 is the IC50 on a negative log10 scale, so that one unit is a factor of ten.

In data set [1] the test system is human breast cancer xenograft (MDA-MB-435). The following applies: MDA-MB-435 human breast cancer xenograft, athymic nude mice; cited from earlier work. Background: In xenograft studies the graft and the host belong to different species.
A further data set deals with KB3-1. The following applies: read-out: IC50 against KB3-1 cells; range for compounds 1 and 2 together; cited from earlier work.
The test system of data set [2] is KBH5.0 (overexpresses BCRP). The data set is described as follows: MTT-microtiter plate tetrazolinium cytotoxicity assay. The format is cell-based, human. The following applies: inferred from cytotoxicity in KBH5.0 versus parent KB3-1.
In data set [3] the test system is d(TTAGGG)4 quadruplex DNA. In words: UV melting of quadruplex DNA. The following applies: range over 50 and 150 mM K+ and over the compounds named together. The format is binding, human. A digest of the protocol: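 d(TTAGGG)4 at 5 μM strand, annealed at 90 °C for 5 min and slowly cooled over 4 h; test compound 20 μM. Buffer: 10 mM potassium phosphate, pH 7.5, plus KCl at 32 mM (50 mM K+) or 132 mM (150 mM K+). Absorbance read at 295 nm in 0.5 °C steps with 1 min equilibration. Ttran taken from the first-derivative minimum. ΔTtran is the shift against DNA alone, ±1.0 °C.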

Data set [4] deals with KBV-1 (overexpresses the efflux transporter MDR1). In words: MTT-microtiter plate tetrazolinium cytotoxicity assay. The following applies: inferred from cytotoxicity in KBV-1 versus parent KB3-1. It is filed as cell-based, human.
The conditions of data set [5]: qualitative statement of the introduction; no reference given; cited from earlier work.
The conditions of data set [6]: in vivo; cited from earlier work.

With `CN(C)CCc1cc2cc(c1)CNC(=O)c1coc(n1)-c1coc(n1)-c1cccc(n1)-c1nc(co1)-c1nc(co1)C(=O)NC2` [Compound 2], the “%T/C value” in data set [1] is 27.7%. Further, in the data set with KB3-1, the negative-log IC50 (pIC50) was 7.40 to 7.52.

As for `O=C1CNC(=O)c2coc(n2)-c2coc(n2)-c2cccc(c2)-c2cccc(c2)-c2nc(co2)-c2nc(co2)CN1` [Compound 16], the “substrate for BCRP efflux transporter” value in data set [2] is reported as “substrates”. The “ΔTtran of quadruplex DNA (range given)” value in data set [3] is 4.1–6.4 °C. Also, the “substrate for MDR1 efflux transporter” value in data set [4] is “substrates”.

Turning to `CC(C)[C@@H]1NC(=O)c2coc(n2)-c2coc(n2)-c2cccc(c2)-c2cccc(c2)-c2nc(co2)-c2nc(co2)CNC1=O` [Compound 17], the “ΔTtran of quadruplex DNA (range given)” value in data set [3] is 4.1–6.4 °C.

Turning to `O=C1N[C@@H](Cc2ccccc2)C(=O)NCc2coc(n2)-c2coc(n2)-c2cccc(c2)-c2cccc(c2)-c2nc(co2)-c2nc1co2` [Compound 18], the “ΔTtran of quadruplex DNA (range given)” value in data set [3] was 1.1–2.8 °C.

For `CC(C)(C)OC(=O)NCC[C@@H]1NC(=O)c2coc(n2)-c2coc(n2)-c2cccc(c2)-c2cccc(c2)-c2nc(co2)-c2nc(co2)CNC1=O` [Compound 19], the “ΔTtran of quadruplex DNA (range given)” value in data set [3] is 1.1–2.8 °C.

As for `NCC[C@@H]1NC(=O)c2coc(n2)-c2coc(n2)-c2cccc(c2)-c2cccc(c2)-c2nc(co2)-c2nc(co2)CNC1=O` [Compound 20], the “substrate for BCRP efflux transporter” value in data set [2] was “substrates”. The “ΔTtran of quadruplex DNA (range given)” value in data set [3] was 8.4–14.6 °C. The “substrate for MDR1 efflux transporter” value in data set [4] is reported as “substrates”.

Turning to `CN(C)CC[C@@H]1NC(=O)c2coc(n2)-c2coc(n2)-c2cccc(c2)-c2cccc(c2)-c2nc(co2)-c2nc(co2)CNC1=O` [Compound 21], the “substrate for BCRP efflux transporter” value in data set [2] was “substrates”. For the same molecule, the “ΔTtran of quadruplex DNA (range given)” value in data set [3] is 8.4–14.6 °C. Further, in data set [4], the “substrate for MDR1 efflux transporter” value was “substrates”.

On to `CC(C)[C@@H]1NC(=O)c2coc(n2)-c2coc(n2)-c2coc(n2)[C@H](C(C)C)NC(=O)c2coc(n2)-c2coc(n2)-c2coc1n2` [HXDV], for which, in data set [5], the “aqueous solubility” value is on record as “poor aqueous solubility”.

`CC(C)[C@@H]1NC(=O)c2coc(n2)-c2coc(n2)-c2coc(n2)C/C=C/c2coc(n2)-c2coc(n2)-c2coc1n2` [METV]: the “aqueous solubility” value in data set [5] was “poor aqueous solubility”.

As to `CC(C)[C@@H]1NC(=O)c2coc(n2)-c2coc(n2)-c2coc(n2)[C@H](CCN(C)C)NC(=O)c2coc(n2)-c2coc(n2)-c2coc1n2` [YAK-1-161], the “well tolerated dose levels” value in data set [6] was at most 45 mg/kg.
